These results are taken from ChEMBL document CHEMBL3867451, “Phenolic Metabolites of Dalea ornata Affect Both Survival and Motility of the Human Pathogenic Hookworm Ancylostoma ceylanicum” (J Nat Prod, 2016).

By LD50 is commonly meant the dose expected to kill half of the subjects tested. The term mortality denotes the share of the test organisms that died.

The subject of data set [1] is Ancylostoma ceylanicum. The data set is described as follows: Anthelmintic activity against Ancylostoma ceylanicum isolated from infected Syrian hamster feces assessed as survival rate at 25 ug/ml measured on day 3 relative to control. To be noted: 72 h. It is filed as functional.
The test system of data set [2] is Ancylostoma ceylanicum. The experiment in a line: Anthelmintic activity against Ancylostoma ceylanicum isolated from infected Syrian hamster feces assessed as survival rate at 25 ug/ml measured on day 2 relative to control. It is filed as functional. The conditions noted are these: 48 h.
For data set [3], the system named is Ancylostoma ceylanicum. The data set is described as follows: Anthelmintic activity against Ancylostoma ceylanicum isolated from infected Syrian hamster feces assessed as survival rate at 25 ug/ml measured on day 4 relative to control. The format is functional. The conditions noted are these: 96 h.
Data set [4] deals with Ancylostoma ceylanicum. The experiment in a line: Anthelmintic activity against Ancylostoma ceylanicum isolated from infected Syrian hamster feces assessed as survival rate at 25 ug/ml measured on day 1 relative to control. The format is functional. The conditions noted are these: 24 h.
Data set [5] can be described thus: Effect on Syrian hamster splenocytes proliferation assessed as stimulation index by BrdU-incorporation based colorimetric analysis. To be noted: splenocyte. It is filed as ADME, cell-based, Mesocricetus auratus. The gist of the method: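 Hamster spleens dissociated through strainers, red cells lysed, cells washed in RPMI. Plated in triplicate at 10⁵ cells per well with several doses of compound. 1% DMSO served as negative control, concanavalin A as positive control. Proliferation read by colorimetric BrdU incorporation. Index is mean OD450 of compound wells divided by mean OD450 of medium plus 1% DMSO wells, with 1 meaning no effect.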

Data set [6] relates to Ancylostoma ceylanicum. The experiment in a line: Anthelmintic activity against Ancylostoma ceylanicum isolated from infected Syrian hamster feces assessed as survival rate at 25 ug/ml measured on day 5 (reference value: >95%). It is filed as functional. The conditions noted are these: 120 h.
Data set [7] has as its system Ancylostoma ceylanicum. The experiment in a line: Anthelmintic activity against Ancylostoma ceylanicum isolated from infected Syrian hamster feces assessed as motility at 25 ug/ml measured on day 5. The format is functional. The gist of the method: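 Adult worms from hamster intestine washed in RPMI with fungizone (25 μg/mL) and 20× pen/strep, held overnight at 37 °C, 5% CO2 in that medium plus 50% FBS. Compound added from DMSO stock to 1% DMSO final; 1% DMSO negative control. Motility scored on a 0–3 scale, worms stimulated by microscope light and heat and gentle manipulation.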

The nature of data set [8]: Toxicity in po dosed rat. The format is organism-based. To be noted: in vivo.
The subject of data set [9] is Ancylostoma ceylanicum. The data set is described as follows: Anthelmintic activity against Ancylostoma ceylanicum isolated from infected Syrian hamster feces assessed as mortality at 10 ug/ml measured on day 3 relative to control. It is filed as functional. The conditions noted are these: 72 h.

Turning to `C=CC(C)(C)c1cc([C@@H]2CC(=O)c3c(O)cc(O)c(CC=C(C)C)c3O2)c(O)cc1O`, the survival at 25 µg/mL in the data set with Ancylostoma ceylanicum [1], in the data set with Ancylostoma ceylanicum [2], with Ancylostoma ceylanicum [3], in the data set on Ancylostoma ceylanicum [4] and with Ancylostoma ceylanicum [6] was 100% in each case. The Ratio in data set [5] lay in the range of 0.8 to 1.
As for `C=CC(C)(C)c1cc([C@@H]2CC(=O)c3ccc(O)c(CC=C(C)C)c3O2)c(O)cc1O`, the survival at 25 µg/mL stood at 100% in the data set on Ancylostoma ceylanicum [1]; 100% with Ancylostoma ceylanicum [2]; 97% in the data set on Ancylostoma ceylanicum [3]; 100% in the data set with Ancylostoma ceylanicum [4]; 90% in the data set on Ancylostoma ceylanicum [6]. Besides, the Ratio in data set [5] was 0.8 to 1.
For the compound `CC(C)=CCc1c(O)c(O)cc2c1O[C@H](c1ccc(O)cc1)CC2=O`, the survival at 25 µg/mL with Ancylostoma ceylanicum [1] came out at 90%; in the data set on Ancylostoma ceylanicum [2], 97%; with Ancylostoma ceylanicum [3], 83%; in the data set on Ancylostoma ceylanicum [4], 100%; with Ancylostoma ceylanicum [6], 83%. The Ratio in [5] came to 0.8.
Regarding `CC(C)=CCC/C(C)=C/Cc1c(O)ccc2c1O[C@H](c1ccc(O)cc1O)CC2=O`, the survival at 25 µg/mL with Ancylostoma ceylanicum [1] amounted to 100%; in the data set with Ancylostoma ceylanicum [2] it was 100%; in the data set on Ancylostoma ceylanicum [3], 100%; with Ancylostoma ceylanicum [4], 100%; in the data set on Ancylostoma ceylanicum [6], 93%. The Ratio in [5] lay within 0.8 to 1.
Consider `COc1ccc2c(c1)O[C@@H]1c3ccc(O)cc3OC[C@H]21`, for which the survival at 25 µg/mL with Ancylostoma ceylanicum [1], with Ancylostoma ceylanicum [2], in the data set on Ancylostoma ceylanicum [3], in the data set on Ancylostoma ceylanicum [4] and in the data set with Ancylostoma ceylanicum [6] was 100% each time. For the same compound, the Ratio in data set [5] is 0.8 to 1.
On to `CC(C)=CCc1c(O)ccc2c1O[C@H](c1ccc(O)cc1O)CC2=O`, for which the survival at 25 µg/mL was determined as 90% in the data set with Ancylostoma ceylanicum [1]; 100% in the data set with Ancylostoma ceylanicum [2]; 80% in the data set with Ancylostoma ceylanicum [3]; 100% in the data set on Ancylostoma ceylanicum [4]; 80% in the data set with Ancylostoma ceylanicum [6]. Also, the Ratio in data set [5] lay in the range of 0.8 to 1.
As to `Oc1ccc2c(c1)OC[C@@H]1c3cc4c(cc3O[C@H]21)OCO4` [(+)-MAACKIAIN], the survival at 25 µg/mL with Ancylostoma ceylanicum [1] was determined as 83%; in the data set with Ancylostoma ceylanicum [2] it was 93%; with Ancylostoma ceylanicum [3], 80%; with Ancylostoma ceylanicum [4] it was 100%; with Ancylostoma ceylanicum [6] it was 73%. In addition, the Ratio in [5] is given as 1. In addition, in the data set on Ancylostoma ceylanicum [7], the Activity was found to be 80%.
In the case of `COc1cc2c(cc1OC)[C@@H]1C(=O)c3ccc4c(c3O[C@@H]1CO2)C=CC(C)(C)O4` [DEGUELIN], the survival at 25 µg/mL was found to be 40% in the data set on Ancylostoma ceylanicum [1]; 50% with Ancylostoma ceylanicum [2]; 0% in the data set with Ancylostoma ceylanicum [3]; 100% in the data set with Ancylostoma ceylanicum [4]; 0% in the data set with Ancylostoma ceylanicum [6]. Also, the Ratio in [5] is 0.8 to 1.
In the case of `CC(C)=CCc1c(O)cc(O)c2c1O[C@H](c1ccc(O)cc1O)CC2=O` [LEACHIANONE G], the survival at 25 µg/mL with Ancylostoma ceylanicum [1] turned out to be 93%; in the data set with Ancylostoma ceylanicum [2], 97%; in the data set on Ancylostoma ceylanicum [3], 93%; in the data set on Ancylostoma ceylanicum [4], 100%; with Ancylostoma ceylanicum [6] it was 87%. For the same compound, the Ratio in data set [5] was in the range of 0.8 to 1.
In [8], `C=C(C)[C@H]1Cc2c(ccc3c2O[C@@H]2COc4cc(OC)c(OC)cc4[C@@H]2C3=O)O1` [ROTENONE] had an LD50 of 132 to 1500 mg/kg.
Turning to `COc1cc2c(cc1OC)[C@]1(O)C(=O)c3ccc4c(c3O[C@@H]1CO2)C=CC(C)(C)O4` [TEPHROSIN], the mortality at 10 µg/mL with Ancylostoma ceylanicum [9] is 100%. Further, the survival at 25 µg/mL was 0% in the data set with Ancylostoma ceylanicum [1]; 3% with Ancylostoma ceylanicum [2]; 0% in the data set on Ancylostoma ceylanicum [3]; 77% with Ancylostoma ceylanicum [4]; 0% in the data set with Ancylostoma ceylanicum [6]. Further, in [5], the Ratio lay within 0.8 to 1.
